Assay results collected from several papers.
Lines come from different studies, so protocols differ.
Target: Serine/threonine-protein kinase Chk2 (CHEK2, Homo sapiens, UniProt O96017)

Structure (SMILES)	test	setting	quantity	value
CC(C)(C)c1cc(C=C(C#N)C#N)cc(Br)c1O	enzyme activity, inhibitor	0.5 µM	remaining activity	104%
COc1cc(Nc2ncc(F)c(Nc3ccc4c(n3)NC(=O)C(C)(C)O4)n2)cc(OC)c1OC	binding, competition with immobilised ligand	10 µM	inhibition	45%
COc1ncccc1-c1cnn2ccc(N3CCN(C(=O)OC(C)C)CC3)nc12	binding, competition with immobilised ligand	1 µM	remaining binding	77%
Nc1ncc(-c2nc(N3CCOCC3)nc(N3CCOCC3)n2)c(C(F)F)n1	binding, competition with immobilised ligand	10 µM	remaining binding	75%
N#CC1(c2ccccn2)CCN(Cc2cc(C(=O)O)c(=O)n3ccccc23)CC1	cell-free assay, competition with immobilised ligand	1 µM	remaining binding	87%
O=c1[nH]c2ccccc2n1C1CCN(Cc2ccc(-c3[nH]c4cc5ncnc5cc4nc3-c3ccccc3)cc2)CC1	cell-free assay	0.5 µM	remaining signal	100%
Cn1cc(-c2cc(F)cc(N3CCn4c(cc5c4CCCC5)C3=O)c2CO)cc(Nc2ccc(N3CCN(C4COC4)CC3)cn2)c1=O	enzyme activity, inhibitor	0.1 µM	inhibition	11%
Cn1cncc1[C@@](O)(COc1ccc(C#N)cc1-c1ccc(OC(F)(F)F)cc1)c1ccc(C#N)cc1	cell-free assay, competition with immobilised ligand	1 µM	remaining binding	96%
Cc1nn(C)cc1-c1nc2c(N3CCN(Cc4ccc(Cl)cc4)CC3)c(Cl)cnc2[nH]1	binding, competition with immobilised ligand	1 µM	remaining binding	100%
Cn1cc(-c2cccc(N3CCc4c(sc5c4CC(C)(C)C5)C3=O)c2CO)cc(Nc2ccncn2)c1=O	enzyme activity, inhibitor	1 µM	inhibition	1%
